Published values of several laboratories.
Target: Tyrosine-protein kinase ABL2 (ABL2, Homo sapiens, UniProt P42684)

`COc1cc2nccc(Oc3ccc(NC(=O)c4c5n(n(-c6ccc(F)cc6)c4=O)CCCC5)cc3)c2cc1OC` has an inhibition of 36% (enzyme activity, inhibitor; 0.1 µM).
With `O=C(Nc1cnn(-c2csc(C(=O)NC3COC3)c2)c1)Nc1c(F)cccc1Cl` the remaining activity was 88.7% (enzyme activity, inhibitor; 5 µM).
`CN(C)c1ncnc(-c2ccc3nc(Nc4cc(CN5CCN(C(=O)CC(F)(F)F)CC5)ccn4)[nH]c3c2)c1Cl` has a remaining binding of 71% (cell-free assay, competition with immobilised ligand; 1 µM).
With `CCN(CC)CCNC(=O)c1c(C)[nH]c(/C=C2\C(=O)Nc3ccc(F)cc32)c1C` the inhibition was 77% (binding, competition with immobilised ligand; 10 µM).
With `CC(C)(C)c1nc2c(s1)c1nc(N)ncc1c1ccc(NS(=O)(=O)c3c(F)cccc3F)c(F)c12` the remaining activity was 99% (enzyme activity, inhibitor, radiometric; 1 µM).
`COc1cc(-c2cn(C3CCc4ccccc4N(CC(F)(F)F)C3=O)nn2)ccc1-n1ccc(C)n1` (stereo not shown) has a remaining binding of 100% (cell-free assay, competition with immobilised ligand; 1 µM).
The remaining signal of `N#CCCc1ccc2c(c1)-c1[nH]c3ccc([N+](=O)[O-])cc3c1CC(=O)N2` is reported as 49.8% (cell-free assay; 0.5 µM).
`CNC(=O)c1cc(Oc2ccc(NC(=O)Nc3ccc(Cl)c(C(F)(F)F)c3)cc2)ccn1` gave an inhibition of 11% (enzyme activity, inhibitor; 0.3 µM).
`Cc1ccc(C(=O)NCc2ccsc2)cc1C#Cc1cn(C(C)C)c2ncnc(N)c12` has an activity vs control of 6% (enzyme activity, inhibitor; 1 µM).
`COCCOc1nc(-c2ccc(Cl)nc2)nc2c1CN(C(=O)c1ncn3ccccc13)CC2` has a remaining binding of 100% (cell-free assay, competition with immobilised ligand; 0.1 µM).
`Cc1ccc(Nc2nccc(N(C)c3ccc4c(C)n(C)nc4c3)n2)cc1S(N)(=O)=O` has an inhibition of 84% (enzyme activity, inhibitor; 10 µM).
For `O=C1NC(=O)c2cc(Nc3ccc(F)cc3)c(Nc3ccc(F)cc3)cc21`, the remaining signal was 89.6% (cell-free assay; 0.5 µM).
`Cc1cc(NC(=O)c2cccc3cc(-c4cccc5[nH]nc(N)c45)ccc23)ccc1F` has an activity vs control of 122% (enzyme activity, inhibitor; 0.1 µM).
The remaining binding of `CC(=O)N1CCC(c2ccc(C(=O)NC3=NCCN3)cc2C(F)(F)F)CC1` is reported as 100% (cell-free assay, competition with immobilised ligand; 1 µM).
`CCCOc1ccc(OC)c(F)c1C(=O)c1ccc(C(=O)N[C@@H]2CNC[C@H]2NC(=O)c2ccc3[nH]ncc3c2)cc1` has a remaining activity of 89% (enzyme activity, inhibitor; 10 µM).
`Cc1c(NC(=O)c2cc(C(N)=O)nc3cc(F)ccc23)c(C(F)(F)F)nn1Cc1ccc(C(C)(C)C)cc1` has a remaining binding of 87% (cell-free assay, competition with immobilised ligand; 1 µM).
For `Cc1cnc(NC2CCOCC2)nc1-n1cnc(C(=O)NC(CN)c2cc(F)cc(Cl)c2)c1` (stereo not shown), the remaining activity was 87% (enzyme activity, inhibitor, radiometric; 1 µM).
`COc1cc2ncnc(Nc3ccc(Oc4ccccc4)cc3C)c2cc1OC` gave an inhibition of 16% (enzyme activity, inhibitor; 1 µM).
For `Cc1cc(NC(=O)c2cccc(S(F)(F)(F)(F)F)c2)cc(-n2ccn3nc(-c4cccnc4)cc23)c1`, the remaining binding was 100% (cell-free assay, competition with immobilised ligand; 1 µM).
The remaining signal of `Cc1ccc(NC(=O)c2ccc(C)c(C(F)(F)F)c2)cc1C#Cc1nn(C2CCC(O)CC2)c2ncnc(N)c12` (stereo not shown) is reported as 0% (cell-free assay; 10 µM).
With `O=C(Nc1cnn(-c2csc(C(=O)NC3COC3)c2)c1)Nc1ccccc1Cl` the remaining activity was 92.7% (enzyme activity, inhibitor; 5 µM).
The remaining signal of `Nc1ncnc2occ(-c3ccc(NC(=O)Nc4cc(C(F)(F)F)ccc4F)cc3)c12` is reported as 0.65% (cell-free assay, inhibitor; 20 µM).
